From ChEMBL document CHEMBL5107962, “Covalent sortase A inhibitor ML346 prevents Staphylococcus aureus infection of Galleria mellonella” (RSC Med Chem, 2022)
Activity calls are given as the source filed them. The calls are words filed in the database; no cut-off is given here.

Assays:
[1] = Inhibition of recombinant Streptococcus pyogenes sortase A deltaN81 transpeptidation expressed in Escherichia coli BL21 (DE3) cells using Abz-LPATG-Dnp as substrate preincubated for 20 mins followed by substrate addition and measured every 1 min for 15 mins by FRET assay
Method in brief: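 His-tagged enzyme purified by Ni-NTA and gel filtration. 1 µM SrtA preincubated with compound (0.05–50 µM) for 20 min at room temperature in 50 mM Tris-HCl pH 7.5, 150 mM NaCl, 5 mM CaCl2. Reaction started with 10 µM Abz-LPATG-Dnp, read at ex 309/em 420 nm. IC50 from a sigmoidal dose–response fit; triplicates, two experiments.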

Sortase A [2] = target: T1, Sortase A (Staphylococcus aureus, UniProt Q9S446); test: Irreversible inhibition of recombinant Staphylococcus aureus sortase A deltaN24 expressed in Escherichia coli BL21(DE3) cells using Abz-LPATG-Dnp as substrate preincubated for 40 mins followed by substrate addition and measured every 1 min for 15 mins by FRET-based assay
Method in brief: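 SaSrtAΔN24 preincubated with compound for 10, 20, 40 or 60 min before FRET IC50 determination with Abz-LPATG-Dnp in Tris pH 7.5, NaCl, CaCl2 buffer.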

[3] = Irreversible inhibition of recombinant Streptococcus pyogenes sortase A deltaN81 expressed in Escherichia coli BL21(DE3) cells using Abz-LPATG-Dnp as substrate preincubated for 10 mins followed by substrate addition and measured every 1 min for 15 mins by FRET-based assay
Sortase A [4] = target: T1, Sortase A; test: Irreversible inhibition of recombinant Staphylococcus aureus sortase A deltaN24 expressed in Escherichia coli BL21(DE3) cells using Abz-LPATG-Dnp as substrate assessed as inactivation constant preincubated for 60 mins followed by substrate addition and measured every 1 min for 15 mins by fluorescence intensity based assay
Method in brief: (§1)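 Variable inhibitor concentrations incubated with SaSrtAΔN24 or SpSrtAΔN81 for different times, followed by FRET enzyme kinetics with Abz-LPATG-Dnp. kobs fitted as kinact × [I]/(KI + [I]) to give kinact and KI.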

[5] = test system: Sortase A (Staphylococcus aureus), Q9S446 [UNDEFINED MUTATION]; test: (§2) Irreversible inhibition of recombinant Staphylococcus aureus sortase A deltaN24 expressed in Escherichia coli BL21(DE3) cells using Abz-LPATG-Dnp as substrate assessed as maximum inactivation rate constant preincubated for 60 mins followed by substrate addition and measured every 1 min for 15 mins by fluorescence intensity based assay; details: time 75.0 min; method in brief: as §1
Streptococcus pyogenes [6] = test: as §2, with “Streptococcus pyogenes” for “Staphylococcus aureus”, “deltaN81” for “deltaN24”; details: time 75.0 min; method in brief: as §1
Streptococcus pyogenes [7] = test: Irreversible inhibition of recombinant Streptococcus pyogenes sortase A deltaN81 expressed in Escherichia coli BL21(DE3) cells using Abz-LPATG-Dnp as substrate assessed as Kinact/Ki ratio preincubated for 60 mins followed by substrate addition and measured every 1 min for 15 mins by fluorescence intensity based assay; details: time 75.0 min; method in brief: as §1
[8] = Selectivity ratio of Ki for irreversible inhibition of recombinant Staphylococcus aureus sortase A deltaN24 expressed in Escherichia coli BL21(DE3) cells to Ki for irreversible inhibition of recombinant Streptococcus pyogenes sortase A deltaN81 expressed in Escherichia coli BL21(DE3) cells
Cathepsin B = Cathepsin B (Homo sapiens, UniProt P07858); test: Inhibition of cathepsin B (unknown origin) using Cbz-Phe-Arg-AMC as substrate at 20 uM preincubated for 5 mins followed by substrate addition and measured after 10 mins by fluorometric assay; details: time 15.0 min
Method in brief: (§3)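 Cbz-Phe-Arg-AMC added (40 µM for B, 80 µM for L) and fluorescence read at ex 380/em 460 nm over 10 min. E64 at 6.25 nM as control. Triplicates, two experiments.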

Procathepsin L = Procathepsin L (Homo sapiens, UniProt P07711); test: Inhibition of cathepsin L (unknown origin) using Cbz-Phe-Arg-AMC as substrate at 20 uM preincubated for 5 mins followed by substrate addition and measured after 10 mins by fluorometric assay; details: time 15.0 min; method in brief: as §3
Staphylococcus aureus [9] = test: Anti-virulence activity against Staphylococcus aureus Newman assessed as decrease in SpA display on cell envelope at 25 to 200 uM by Western blot analysis; type: functional, organism-based; details: dose 25-200 µM
Method in brief: (§4)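 S. aureus overnight culture diluted 1:1000 in TSB and grown with inhibitor until A600 3.0. Washed cells treated with 10 µg mL-1 lysostaphin in PBS for 15 min at 37 °C. Supernatant (cell-wall anchored proteins) run on SDS-PAGE and immunoblotted for SpA, with ClpP as loading control. Three independent experiments.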

Staphylococcus aureus [10] = test: Anti-virulence activity against Staphylococcus aureus USA300 assessed as decrease in SpA display on cell envelope by Western blot analysis; type: functional, organism-based; details: dose 25-200 µM, DDE = dose-dependent effect; method in brief: as §4
Staphylococcus aureus [11] = test: Anti-virulence activity against Staphylococcus aureus USA300 assessed as decrease in cell-wall anchored SpA level at 25 to 200 uM by FITC-labelled human IgG based […]; type: functional, organism-based; details: dose 25-200 µM
Method in brief: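 S. aureus grown in TSB (1:1000 dilution) with inhibitor until A600 1.0. Washed cells incubated with FITC-labelled human IgG in PBS for 30 min at room temperature in the dark, rinsed, and read by fluorescence. Three technical replicates, three independent experiments. Mean ± SEM, unpaired two-tailed Student's t test (n = 3).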

Staphylococcus aureus [12] = test: Antibiofilm activity against wild type Staphylococcus aureus Newman assessed as reduction in biofilm biomass at 25 to 200 uM incubated for 18 hrs by crystal violet staining based microplate reader analysis; type: functional, organism-based; details: dose 25-200 µM
Method in brief: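 S. aureus overnight culture diluted 1:1000 in TSB with inhibitor, grown static at 37 °C for 18 h. Wells rinsed with PBS, fixed with methanol 10 min, stained with 0.1% crystal violet 15 min. Stain dissolved in 33% acetic acid and A600 read. Three independent experiments, mean ± SEM.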

Escherichia coli = test: Antibacterial activity against Escherichia coli AB1157 assessed as inhibition of bacterial growth incubated for 16 to 18 hrs; type: functional; details: time 16-18 hrs
Method in brief: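 Broth microdilution: S. aureus in TSB, E. coli in LB. Overnight cultures diluted 1:1000, grown at 37 °C to A600 0.6, then diluted 1:400 into two-fold compound dilutions. Incubated 16–18 h at 37 °C without shaking. MIC taken as the lowest concentration with no visible growth. Two independent experiments.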

[13] = Toxicity in Galleria mellonella larvae assessed as survivability measured after 120 hrs
Method in brief: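 G. mellonella larvae (2-2.5 cm, creamy), starved 24 h, injected with 10 µL compound in vehicle (5% DMSO, 20% PEG300, 75% PBS with 6.6% solutol HS-15). Kept at 37 °C; survival and appearance recorded over 120 h with photography. Three independent experiments.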

Staphylococcus aureus [14] = test: Anti-infectivity against Staphylococcus aureus Newman infected in Galleria mellonella larvae assessed as survival rate at 25 mg/kg and measured after 120 hrs; type: functional
Method in brief: (§5)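 G. mellonella larvae (2-2.5 cm, creamy), starved 24 h at room temperature. S. aureus grown in TSB to A600 1.0, washed and resuspended in PBS, premixed with compound in vehicle (5% DMSO, 20% PEG300, 75% PBS with 6.6% solutol HS-15). Injected into last proleg at about 1 × 10^6 CFU/larva (Newman) or 1 × 10^7 CFU/larva (USA300). Groups of 15 kept at 37 °C, survival recorded 120 h, Mantel–Cox test.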

Staphylococcus aureus [15] = test: Anti-infectivity against methicillin-resistant Staphylococcus aureus USA300 infected in Galleria mellonella larvae assessed as survival at 12.5 mg/kg and measured after 120 hrs; type: functional, organism-based; method in brief: as §5

Procathepsin L, sequence (P07711 114-333 limits assumed): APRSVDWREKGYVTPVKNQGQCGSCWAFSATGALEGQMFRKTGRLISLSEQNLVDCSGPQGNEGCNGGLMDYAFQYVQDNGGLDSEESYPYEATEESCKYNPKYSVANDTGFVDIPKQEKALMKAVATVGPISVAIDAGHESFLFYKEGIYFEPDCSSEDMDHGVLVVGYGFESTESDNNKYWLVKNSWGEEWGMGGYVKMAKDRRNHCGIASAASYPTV

## COc1ccc(/C=C/C=C2C(=O)NC(=O)NC2=O)cc1
[1]
  IC50: 1.37 µM
Sortase A [2]
  IC50: 0.4 µM
[3]
  IC50: 3.7 µM
Sortase A [4]
  Ki: 2.45 µM
[5]
  Kinact: 0.185 min⁻¹
Streptococcus pyogenes [6]
  Kinact: 0.044 min⁻¹
Streptococcus pyogenes [7]
  Ratio: 0.064 µM⁻¹ min⁻¹
[8]
  Ratio: 4
Cathepsin B
  inhibition: Active
Procathepsin L
  inhibition: Active
Staphylococcus aureus [9]
  Activity: Active
Staphylococcus aureus [10]
  Activity: Dde
Staphylococcus aureus [11]
  Activity: Active
Staphylococcus aureus [12]
  Activity: Active
Escherichia coli
  MIC: > 512 µg/mL
[13]
  Activity: Non-Toxic
Staphylococcus aureus [14]
  Activity: 46.7%
Staphylococcus aureus [15]
  Activity: Active
